# Measurements pooled from the literature.
# Protocols differ between the studies behind these lines.
Structure (SMILES),target or system,assay,setting,endpoint,value
C[C@H](N)C(=O)Nc1ccccc1/N=c1\cc(-c2ccc3c(c2)OCCO3)oc2c([N+](=O)[O-])cccc12,MCF7,"cell growth or viability, CCK-8",1 µM,inhibition,6.59%
CC(C)=CC1NCCc2cc(O)c(O)cc21 (stereo not shown),,"DPPH scavenging, absorbance","30 min, dark",IC50,54.2 µM
C#CCOC(=O)ON=C1C=CC(=C(C#N)c2ccccc2)C=C1,Candidozyma auris,"microbial growth, broth dilution",48 h,MIC,16 µg/mL
CCOC(=O)C1=C(CCl)NC(=O)NC1c1ccc(C)cc1 (stereo not shown),,DPPH scavenging,,IC50,235 µM
C#CCON=C1C=CC(=C(C#N)c2ccccc2)C=C1,Candidozyma auris,"microbial killing, broth dilution",48 h,MFC,64 µg/mL
CCOC(=O)C1=C(CSC2=NCCS2)NC(=O)NC1c1cccc(Cl)c1 (stereo not shown),,DPPH scavenging,,IC50,142 µM
CCCCCCCCCC1NCCc2cc(O)c(O)cc21 (stereo not shown),,"DPPH scavenging, absorbance","30 min, dark",IC50,62 µM
O=C1O[C@H]([C@@H](O)CO)C(O)=C1O,,DPPH scavenging,,IC50,88.4 µM
C[C@H](N)C(=O)Nc1ccccc1/N=c1\cc(-c2ccc3c(c2)OCCO3)oc2c(N)cccc12,MCF7,"cell growth or viability, CCK-8",1 µM,inhibition,7.27%
Oc1cc2c(cc1O)C(CCc1ccccc1)NCC2 (stereo not shown),,"DPPH scavenging, absorbance","30 min, dark",IC50,18 µM
CCOC(=O)C1=C(CCl)NC(=O)NC1c1ccc(F)cc1F (stereo not shown),,DPPH scavenging,,IC50,117 µM
O=C(C[C@@H](C(F)F)n1ccc(F)n1)N1CCC(O)(Cn2cnc3c(cnn3-c3ccc(F)cc3)c2=O)CC1,CAPAN-1,"cell growth or viability, SRB","2.222 µM, 5 days",viability,19.8%
CCOC(=O)C1=C(CCl)NC(=O)NC1c1ccc(C(C)C)cc1 (stereo not shown),,DPPH scavenging,,IC50,243 µM
CC(=O)ON=C1C=CC(=C(C#N)c2ccccc2)C=C1,Candidozyma auris,"microbial growth, broth dilution",48 h,MIC,16 µg/mL
COc1ccc(C2NCCc3cc(O)c(O)cc32)cc1O (stereo not shown),,"DPPH scavenging, absorbance","30 min, dark",IC50,18.7 µM
CCOC(=O)C1=C(CSC2=NCCS2)NC(=O)NC1c1cccc(C)c1 (stereo not shown),,DPPH scavenging,,IC50,224 µM
COc1cccc(C2NCCc3cc(O)c(O)cc32)c1 (stereo not shown),,"DPPH scavenging, absorbance","30 min, dark",IC50,18.2 µM
N#CC(=C1C=CC(=NOC(=O)OCc2ccccc2)C=C1)c1ccccc1,Candidozyma auris,"microbial growth, broth dilution",48 h,MIC,64 µg/mL
Oc1cccc(-c2nc(N3CCOCC3)c3oc4ncccc4c3n2)c1,MCF7,"cell growth or viability, CCK-8",1 µM,inhibition,13.9%
C=CC(=O)ON=C1C=CC(=C(C#N)c2ccccc2)C=C1,Candidozyma auris,"microbial killing, broth dilution",48 h,MFC,16 µg/mL
CCOC(=O)C1=C(CCl)NC(=O)NC1c1cccc(C)c1 (stereo not shown),,DPPH scavenging,,IC50,70.7 µM
CS(=O)(=O)NCCC(=O)Nc1ccccc1/N=c1\cc(-c2ccc3nc(N)oc3c2)oc2ccccc12,MCF7,"cell growth or viability, CCK-8",1 µM,inhibition,2%
